Key:
[1] = tested on: Human immunodeficiency virus 1; assay: Antiviral activity against HIV1 bearing protease gene with A17 mutation infected in human MT4 cells after 5 days by MTT assay; type: functional, organism-based; conditions: Human immunodeficiency virus 1, MT4, 120 h
Procedure, shortened: (§1)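 HIV-1 A17 mutant clone carrying protease mutations L10F, V32I, M46I, I47V, Q58E and I84V, generated by in vitro serial passage under LPV/RTV. EC50 was determined in MT-4 cells. Wild-type reference strain was HIV-1 pNL4-3.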

[2] = tested on: Human immunodeficiency virus 1; assay: Antiviral activity against wild-type HIV1 pNL4-3 infected in human MT4 cells after 5 days by MTT assay in presence of 50% human serum; type: functional, organism-based; conditions: Human immunodeficiency virus 1, MT4, 120 h
[3] = tested on: Human immunodeficiency virus 1; assay: Antiviral activity against wild-type HIV1 pNL4-3 infected in human MT4 cells after 5 days by MTT assay; type: functional, organism-based; conditions: Human immunodeficiency virus 1, MT4, 120 h
[4] = tested on: Human immunodeficiency virus 1; assay: Fold resistance, ratio of EC50 for HIV1 bearing protease gene with A17 mutation to EC50 for wild-type HIV1 pNL4-3; type: functional; procedure, shortened: as §1

Row | Structure (SMILES) | EC50 [1] | EC50 [2] | EC50 [3] | Ratio EC50 [4]
1 | COC(=O)N[C@H](C(=O)N[C@H](Cc1ccc(-c2ccccn2)cc1)C[C@H](O)[C@H](Cc1ccccc1)NC(=O)[C@@H](N1CCN(Cc2cccc(C)n2)C1=O)C(C)(C)C)C(C)(C)C | 21 nM | 27 nM | 5 nM | 4
2 | COC(=O)N[C@H](C(=O)N[C@@H](Cc1ccc(-c2ccccn2)cc1)[C@@H](O)C[C@H](Cc1ccccc1)NC(=O)[C@@H](N1CCN(Cc2csc(C(C)C)n2)C1=O)C(C)(C)C)C(C)(C)C | – | 13 nM | 1 nM | 1
3 | COC(=O)N[C@H](C(=O)N[C@@H](Cc1ccc(-c2ccccn2)cc1)[C@@H](O)C[C@H](Cc1ccccc1)NC(=O)[C@@H](N1CCN(Cc2ccccc2)C1=O)C(C)(C)C)C(C)(C)C | 4 nM | 10 nM | 1 nM | 4
4 | COC(=O)N[C@H](C(=O)N[C@@H](Cc1ccc(-c2ccccn2)cc1)C[C@H](O)[C@H](Cc1ccccc1)NC(=O)[C@@H](N1CCN(Cc2cccc(OC)c2)C1=O)C(C)(C)C)C(C)(C)C | 53 nM | 65 nM | 14 nM | 4
5 | COC(=O)N[C@H](C(=O)N[C@@H](Cc1ccc(-c2ccccn2)cc1)C[C@H](O)[C@H](Cc1ccccc1)NC(=O)[C@@H](N1CCN(Cc2ccc(N)cc2)C1=O)C(C)(C)C)C(C)(C)C | 30 nM | 63 nM | 10 nM | 3
6 | COC(=O)N[C@H](C(=O)N[C@@H](Cc1ccc(-c2ccccn2)cc1)[C@@H](O)C[C@H](Cc1ccccc1)NC(=O)[C@@H](N1CCN(Cc2cccc(C)n2)C1=O)C(C)(C)C)C(C)(C)C | – | 30 nM | 5 nM | 1
7 | COC(=O)N[C@H](C(=O)N[C@H](Cc1ccc(-c2ccccn2)cc1)C[C@H](O)[C@H](Cc1ccccc1)NC(=O)[C@@H](N1CCN(Cc2csc(-c3cccnc3)n2)C1=O)C(C)(C)C)C(C)(C)C | 7 nM | 15 nM | 2 nM | 4
8 | COC(=O)N[C@H](C(=O)N[C@@H](Cc1ccc(-c2ccccn2)cc1)C[C@H](O)[C@H](Cc1ccccc1)NC(=O)[C@@H](N1CCN(Cc2csc(C)n2)C1=O)C(C)(C)C)C(C)(C)C | – | 94 nM | 10 nM | 1
9 | COC(=O)N[C@H](C(=O)N[C@@H](Cc1ccc(-c2ccccn2)cc1)C[C@H](O)[C@H](Cc1ccccc1)NC(=O)[C@@H](N1CCN(Cc2ccccc2F)C1=O)C(C)(C)C)C(C)(C)C | 88 nM | 36 nM | 11 nM | –
10 | COC(=O)N[C@H](C(=O)N[C@@H](Cc1ccc(-c2ccccn2)cc1)C[C@H](O)[C@H](Cc1ccccc1)NC(=O)[C@@H](N1CCN(Cc2cccc(F)c2)C1=O)C(C)(C)C)C(C)(C)C | 38 nM | 28 nM | 4 nM | 9
11 | COC(=O)N[C@H](C(=O)N[C@@H](Cc1ccc(-c2ccccn2)cc1)C[C@H](O)[C@H](Cc1ccccc1)NC(=O)[C@@H](N1CCN(Cc2ccc(F)cc2)C1=O)C(C)(C)C)C(C)(C)C | 42 nM | 33 nM | 6 nM | 7
12 | COC(=O)N[C@H](C(=O)N[C@@H](Cc1ccc(-c2ccccn2)cc1)[C@@H](O)C[C@H](Cc1ccccc1)NC(=O)[C@@H](N1CCN(Cc2nc3ccccc3n2C)C1=O)C(C)(C)C)C(C)(C)C | 3 nM | 82 nM | 7 nM | <1
13 | COC(=O)N[C@H](C(=O)N[C@@H](Cc1ccc(-c2ccccn2)cc1)C[C@H](O)[C@H](Cc1ccccc1)NC(=O)[C@@H](N1CCN(Cc2ccccc2C)C1=O)C(C)(C)C)C(C)(C)C | 72 nM | 30 nM | 10 nM | 7
14 | COC(=O)N[C@H](C(=O)N[C@H](Cc1ccc(-c2ccccn2)cc1)C[C@H](O)[C@H](Cc1ccccc1)NC(=O)[C@@H](N1CCN(Cc2ccccc2)C1=O)C(C)(C)C)C(C)(C)C | 37 nM | 43 nM | 11 nM | 3
